Laboratory results from ChEMBL document CHEMBL5303300, “EUbOPEN Chemogenomics Library - Multiplex” (2023).
Several values for one entry are separate records, joined by “and”; a condition that tells them apart may be missing. Equal entries are not always repeated.

Columns and labels:
[1] = test system: Fibroblast; experiment: Multiplex assay against human fibroblast; assay type: toxicity, cell-based; conditions: number of replicates 2
Outline: (§1)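 At seeding, live cells were stained with Hoechst33342, BioTracker Green Microtubule Cytoskeleton Dye, MitoTracker Red and Annexin V Alexa Fluor 680. After compound addition they were imaged on a CQ1 microscope at 37°C and 5% CO2, and CellPathfinder machine-learning gating sorted them into Hoechst high-intensity objects or normal cells, with normal cells further split into healthy, pyknosed or fragmented nuclei and pyknosed cells into mitotic or apoptotic. Tubulin, mitochondrial-mass and membrane-permeability phenotypes are given as per cents of cells with healthy nuclei.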

[2] = test system: U2OS; experiment: Multiplex assay against U2OS; assay type: toxicity, cell-based; conditions: human, number of replicates 2; outline: as §1
[3] = 12 h, 1 µM, compound concentration 1 uM
[4] = 12 h, 10 µM, compound concentration 10 uM
[5] = 24 h, 1 µM, compound concentration 1 uM
[6] = 24 h, 10 µM, compound concentration 10 uM
[7] = 48 h, 1 µM, compound concentration 1 uM
[8] = 48 h, 10 µM, compound concentration 10 uM

SMILES: OC(c1ccc(-c2ccc(CN3CCN(Cc4ccncc4)CC3)cc2)c(F)c1)(C(F)(F)F)C(F)(F)F
- Population Apoptotic (%) [1, 3]: 54% and 23%
- Population Fragmented Nuclei (%) [1, 3]: 5% and 6%
- Population Healthy Nuclei (%) [1, 3]: 43% and 70%
- Population Hoechst High Intensity Objects (%) [1, 3]: 0%
- Population Membrane Permeable-Phenotype (%) [1, 3]: 8% and 3%
- Population Mitochondria Different-Phenotype (%) [1, 3]: 0% and 1%
- Population Mitotic Cells (%) [1, 3]: 45% and 76%
- Population Normal (%) [1, 3]: 100%
- Population Pyknosed Nuclei (%) [1, 3]: 50% and 23%
- Population Tubulin-Different-Phenotype (%) [1, 3]: 6% and 8%
- Total Cell Count [1, 3]: 108 and 164
- Population Apoptotic (%) [1, 4]: 31% and 45%
- Population Fragmented Nuclei (%) [1, 4]: 10% and 16%
- Population Healthy Nuclei (%) [1, 4]: 70% and 63%
- Population Hoechst High Intensity Objects (%) [1, 4]: 0%
- Population Membrane Permeable-Phenotype (%) [1, 4]: 6% and 8%
- Population Mitochondria Different-Phenotype (%) [1, 4]: 0% and 3%
- Population Mitotic Cells (%) [1, 4]: 68% and 55%
- Population Normal (%) [1, 4]: 100% and 99%
- Population Pyknosed Nuclei (%) [1, 4]: 18% and 19%
- Population Tubulin-Different-Phenotype (%) [1, 4]: 24% and 25%
- Total Cell Count [1, 4]: 156 and 204
- Population Apoptotic (%) [1, 5]: 61% and 55%
- Population Fragmented Nuclei (%) [1, 5]: 6% and 10%
- Population Healthy Nuclei (%) [1, 5]: 45% and 65%
- Population Hoechst High Intensity Objects (%) [1, 5]: 0%
- Population Membrane Permeable-Phenotype (%) [1, 5]: 12% and 7%
- Population Mitochondria Different-Phenotype (%) [1, 5]: 2% and 3%
- Population Mitotic Cells (%) [1, 5]: 38% and 44%
- Population Normal (%) [1, 5]: 100%
- Population Pyknosed Nuclei (%) [1, 5]: 47% and 23%
- Population Tubulin-Different-Phenotype (%) [1, 5]: 16% and 15%
- Total Cell Count [1, 5]: 109 and 151
- Population Apoptotic (%) [1, 6]: 44% and 45%
- Population Fragmented Nuclei (%) [1, 6]: 7% and 13%
- Population Healthy Nuclei (%) [1, 6]: 74% and 61%
- Population Hoechst High Intensity Objects (%) [1, 6]: 0%
- Population Membrane Permeable-Phenotype (%) [1, 6]: 3% and 7%
- Population Mitochondria Different-Phenotype (%) [1, 6]: 1% and 3%
- Population Mitotic Cells (%) [1, 6]: 56% and 54%
- Population Normal (%) [1, 6]: 99% and 100%
- Population Pyknosed Nuclei (%) [1, 6]: 17% and 24%
- Population Tubulin-Different-Phenotype (%) [1, 6]: 16% and 23%
- Total Cell Count [1, 6]: 144 and 197
- Population Apoptotic (%) [1, 7]: 74% and 80%
- Population Fragmented Nuclei (%) [1, 7]: 16% and 17%
- Population Healthy Nuclei (%) [1, 7]: 53% and 61%
- Population Hoechst High Intensity Objects (%) [1, 7]: 0%
- Population Membrane Permeable-Phenotype (%) [1, 7]: 11% and 5%
- Population Mitochondria Different-Phenotype (%) [1, 7]: 0%
- Population Mitotic Cells (%) [1, 7]: 25% and 19%
- Population Normal (%) [1, 7]: 100%
- Population Pyknosed Nuclei (%) [1, 7]: 29% and 21%
- Population Tubulin-Different-Phenotype (%) [1, 7]: 11% and 12%
- Total Cell Count [1, 7]: 118 and 167
- Population Apoptotic (%) [1, 8]: 73% and 77%
- Population Fragmented Nuclei (%) [1, 8]: 14% and 16%
- Population Healthy Nuclei (%) [1, 8]: 73% and 71%
- Population Hoechst High Intensity Objects (%) [1, 8]: 0%
- Population Membrane Permeable-Phenotype (%) [1, 8]: 6% and 4%
- Population Mitochondria Different-Phenotype (%) [1, 8]: 0% and 2%
- Population Mitotic Cells (%) [1, 8]: 26% and 22%
- Population Normal (%) [1, 8]: 100%
- Population Pyknosed Nuclei (%) [1, 8]: 11% and 12%
- Population Tubulin-Different-Phenotype (%) [1, 8]: 16% and 12%
- Total Cell Count [1, 8]: 162 and 183
- Population Hoechst High Intensity Objects (%) [2, 3]: 0%
- Population Mitochondria Different-Phenotype (%) [2, 3]: 0% and 1%
- Population Normal (%) [2, 3]: 100%
- Population Pyknosed Nuclei (%) [2, 3]: 14% and 9%
- Population Tubulin-Different-Phenotype (%) [2, 3]: 100% and 87%
- Population Apoptotic (%) [2, 4]: 50% and 40%
- Population Healthy Nuclei (%) [2, 4]: 80% and 50%
- Population Hoechst High Intensity Objects (%) [2, 4]: 0%
- Population Mitochondria Different-Phenotype (%) [2, 4]: 3% and 0%
- Population Mitotic Cells (%) [2, 4]: 50% and 60%
- Population Normal (%) [2, 4]: 100%
- Population Pyknosed Nuclei (%) [2, 4]: 15% and 17%
- Population Hoechst High Intensity Objects (%) [2, 5]: 0%
- Population Membrane Permeable-Phenotype (%) [2, 5]: 0%
- Population Mitochondria Different-Phenotype (%) [2, 5]: 0%
- Population Mitotic Cells (%) [2, 5]: 100% and 42%
- Population Normal (%) [2, 5]: 100% and 99%
- Population Pyknosed Nuclei (%) [2, 5]: 20% and 9%
- Population Apoptotic (%) [2, 6]: 53% and 57%
- Population Healthy Nuclei (%) [2, 6]: 79% and 54%
- Population Hoechst High Intensity Objects (%) [2, 6]: 0%
- Population Mitochondria Different-Phenotype (%) [2, 6]: 2% and 0%
- Population Mitotic Cells (%) [2, 6]: 46% and 42%
- Population Normal (%) [2, 6]: 99% and 100%
- Population Pyknosed Nuclei (%) [2, 6]: 14% and 18%
- Population Tubulin-Different-Phenotype (%) [2, 6]: 50% and 25%
- Population Hoechst High Intensity Objects (%) [2, 7]: 0%
- Population Membrane Permeable-Phenotype (%) [2, 7]: 0% and 1%
- Population Mitochondria Different-Phenotype (%) [2, 7]: 0%
- Population Normal (%) [2, 7]: 100%
- Population Pyknosed Nuclei (%) [2, 7]: 0% and 5%
- Population Apoptotic (%) [2, 8]: 54% and 58%
- Population Healthy Nuclei (%) [2, 8]: 84% and 56%
- Population Hoechst High Intensity Objects (%) [2, 8]: 0% and 1%
- Population Membrane Permeable-Phenotype (%) [2, 8]: 3% and 10%
- Population Mitochondria Different-Phenotype (%) [2, 8]: 2% and 3%
- Population Mitotic Cells (%) [2, 8]: 45% and 41%
- Population Normal (%) [2, 8]: 100% and 98%
- Population Pyknosed Nuclei (%) [2, 8]: 11% and 23%
